Results as given in ChEMBL document CHEMBL4725354 (J Med Chem, 2020).
pIC50: −log10 of the molar value.

Experiments:
[1] = biological target: T1, Broad substrate specificity ATP-binding cassette transporter ABCG2 (Homo sapiens, UniProt Q9UNQ0); experiment: Inhibition of human ABCG2 expressed in MDCK2 cells co-expressing GFP preincubated for 30 mins followed by Hoechst 33342 addition and measured every 60 sec for 120 mins by fluorescence assay; format: cell-based, MDCK-II
T1 sequence (Q9UNQ0 whole entry): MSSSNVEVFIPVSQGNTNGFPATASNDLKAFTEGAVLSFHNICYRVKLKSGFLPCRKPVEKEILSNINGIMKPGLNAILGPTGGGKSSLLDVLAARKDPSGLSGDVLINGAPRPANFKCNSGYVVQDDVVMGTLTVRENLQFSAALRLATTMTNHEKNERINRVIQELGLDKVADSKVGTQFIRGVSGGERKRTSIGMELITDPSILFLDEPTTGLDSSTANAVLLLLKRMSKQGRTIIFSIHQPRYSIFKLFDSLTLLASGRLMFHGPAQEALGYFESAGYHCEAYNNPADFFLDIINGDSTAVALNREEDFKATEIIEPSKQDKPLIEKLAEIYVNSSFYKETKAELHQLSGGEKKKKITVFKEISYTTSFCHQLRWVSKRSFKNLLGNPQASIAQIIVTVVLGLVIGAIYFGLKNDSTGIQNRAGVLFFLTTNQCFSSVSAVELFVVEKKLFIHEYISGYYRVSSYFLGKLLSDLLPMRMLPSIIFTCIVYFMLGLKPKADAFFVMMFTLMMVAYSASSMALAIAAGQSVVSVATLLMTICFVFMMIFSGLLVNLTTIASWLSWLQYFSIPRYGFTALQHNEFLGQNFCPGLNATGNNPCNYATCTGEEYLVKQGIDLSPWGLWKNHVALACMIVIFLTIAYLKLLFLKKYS
In short: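 MDCK II cells transfected with human ABCG2 cDNA C-terminally fused to GFP. Hoechst 33342 added at 1 µM final. Fluorescence (ex 355, em 460 nm) read every 60 s for 120 min. Steady-state means vs log concentration fitted by 3- or 4-parameter logistic to give IC50.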

ABCG2 [2] = biological target: T2, ABCG2 (Homo sapiens, UniProt Q9UNQ0); experiment: Inhibition of human ABCG2 expressed in MDCK2 cells co-expressing GFP preincubated for 30 mins followed by Hoechst 33342 addition and measured every 60 sec for 120 mins by fluorescence assay relative to control; format: cell-based, MDCK-II; details: probe Hoechst 33342, read-out: Imax
T2 sequence (Q9UNQ0 whole entry): T1 sequence (Q9UNQ0 whole entry)
In short: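 MDCK II cells transfected with human ABCG2 cDNA C-terminally fused to GFP. Steady-state means vs log concentration fitted by 3- or 4-parameter logistic to give IC50.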

[3] = biological target: T1, Broad substrate specificity ATP-binding cassette transporter ABCG2; experiment: Inhibition of human ABCG2 expressed in MDCK2 cells co-expressing GFP preincubated for 15 mins followed by pheophorbideA addition and measured after 2 hrs by flow cytometric analysis; format: cell-based, MDCK-II
In short: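 Pheophorbide A added to 0.5 µM final and incubated 2 h. Read by flow cytometry (ex 488, em 695/50 nm); GFP expression checked at 525/30 nm. IC50 from 3- or 4-parameter logistic fit.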

ABCG2 [4] = biological target: T2, ABCG2; experiment: Inhibition of human ABCG2 expressed in MDCK2 cells co-expressing GFP preincubated for 15 mins followed by pheophorbideA addition and measured after 2 hrs by flow cytometric analysis relative to control; format: cell-based, MDCK-II; details: probe pheophorbide A, read-out: Imax
MDCK-II [5] = experiment: Cytotoxicity against MDCK2 cells over expressing human ABCG2 at 10 uM assessed as reduction in cell viability after 72 hrs by MTT assay; format: ADME, cell-based, Canis lupus familiaris; details: dog
In short: (§1)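 Single-concentration screen at 10 µM in MDCK II BCRP and parental MDCK II cells. MTT assay, 72 h at 37 °C, 5% CO2. Viability referenced to culture medium (100%) and 10% DMSO (0%). Mean ± SEM of at least three independent experiments with duplicates.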

MDCK-II [6] = experiment: Cytotoxicity against MDCK2 cells assessed as reduction in cell viability at 10 uM after 72 hrs by MTT assay; format: cell-based, Canis lupus familiaris; details: dog; in short: as §1
[7] = biological target: ATP-dependent translocase ABCB1 (Homo sapiens, UniProt P08183); experiment: Inhibition of human ABCB1 expressed in A2780/ADR cells preincubated for 30 mins followed by calcein AM addition and measured every 60 secs for 60 mins by fluorescence assay; format: cell-based
Chain of ATP-dependent translocase ABCB1 (P08183 whole entry): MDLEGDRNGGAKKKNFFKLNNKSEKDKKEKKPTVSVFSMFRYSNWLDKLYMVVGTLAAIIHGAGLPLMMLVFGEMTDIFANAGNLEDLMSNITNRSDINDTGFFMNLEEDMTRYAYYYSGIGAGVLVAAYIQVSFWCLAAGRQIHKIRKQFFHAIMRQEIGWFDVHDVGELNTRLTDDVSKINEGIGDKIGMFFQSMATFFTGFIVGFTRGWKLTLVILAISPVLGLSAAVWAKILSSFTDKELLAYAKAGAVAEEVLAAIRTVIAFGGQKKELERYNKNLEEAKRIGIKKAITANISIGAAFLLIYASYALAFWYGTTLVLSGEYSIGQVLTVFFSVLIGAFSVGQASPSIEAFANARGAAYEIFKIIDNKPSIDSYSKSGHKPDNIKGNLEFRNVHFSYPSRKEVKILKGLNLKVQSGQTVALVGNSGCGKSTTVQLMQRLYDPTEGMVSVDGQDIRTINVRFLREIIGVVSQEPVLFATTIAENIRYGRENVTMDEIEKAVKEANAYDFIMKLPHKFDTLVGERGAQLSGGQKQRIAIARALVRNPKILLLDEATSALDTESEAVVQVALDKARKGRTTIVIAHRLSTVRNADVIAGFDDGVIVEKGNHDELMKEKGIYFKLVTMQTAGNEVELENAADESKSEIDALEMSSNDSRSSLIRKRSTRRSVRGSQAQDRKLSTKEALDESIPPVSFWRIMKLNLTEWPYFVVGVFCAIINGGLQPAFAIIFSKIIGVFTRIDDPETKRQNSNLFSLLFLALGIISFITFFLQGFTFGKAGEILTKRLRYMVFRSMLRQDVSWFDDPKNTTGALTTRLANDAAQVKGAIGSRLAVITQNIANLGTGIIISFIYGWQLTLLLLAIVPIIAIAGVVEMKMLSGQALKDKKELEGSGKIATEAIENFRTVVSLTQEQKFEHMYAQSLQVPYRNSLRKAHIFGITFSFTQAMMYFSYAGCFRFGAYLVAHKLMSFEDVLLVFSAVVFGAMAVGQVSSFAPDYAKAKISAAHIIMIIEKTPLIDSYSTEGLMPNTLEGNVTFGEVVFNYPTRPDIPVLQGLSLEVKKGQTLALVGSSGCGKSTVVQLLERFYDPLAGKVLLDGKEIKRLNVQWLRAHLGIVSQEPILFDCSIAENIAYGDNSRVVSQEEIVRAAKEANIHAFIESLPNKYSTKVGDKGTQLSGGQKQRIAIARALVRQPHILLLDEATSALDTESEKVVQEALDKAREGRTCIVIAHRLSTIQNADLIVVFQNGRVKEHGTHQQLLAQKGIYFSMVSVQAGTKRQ
In short: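 ABCB1 in A2780/ADR cells (kept resistant by one passage in 1 µM doxorubicin every 10 passages). 30,000 cells per well in Krebs-HEPES buffer, preincubated 30 min at 37 °C with inhibitor. Calcein AM added from a 3.125 µM solution. Fluorescence (ex 485, em 520 nm) read every 60 s for 60 min. Initial linear slopes vs log concentration fitted to give IC50.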

[8] = Growth inhibition of MDCK2 cells over expressing human ABCG2 after 72 hrs by MTT assay; format: ADME, cell-based, Canis lupus familiaris, MDCK-II; details: dog, MDCK2 cells overexpressing human ABCG2
In short: (§2)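 MTT viability assay. Compound dilutions in culture medium (3.2 to 1000 µM as prepared). About 2,000 cells per well, 72 h at 37 °C, 5% CO2. Culture medium set as 100% and 10% DMSO as 0% viability. MTT added for 1 h, formazan dissolved in DMSO, absorbance read at 570 nm with 690 nm background. GI50 from nonlinear regression of absorbance vs log concentration; at least three independent experiments, duplicates, mean ± SEM.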

[9] = Growth inhibition of MDCK2 cells after 72 hrs by MTT assay; format: cell-based, Canis lupus familiaris, MDCK-II; details: dog; in short: as §2
ABCG2 [10] = experiment: Therapeutic ratio of GI50 for Growth inhibition of MDCK2 cells over expressing human ABCG2 to IC50 for inhibition of human ABCG2 expressed in MDCK2 cells co-expressing GFP preincubated for 30 mins followed by Hoechst 33342 addition and measured every 60 sec for 120 mins by fluorescence assay; format: toxicity, cell-based; details: dog, MDCK2 cells overexpressing human ABCG2, probe Hoechst 33342; read-out: TI
ABCG2 [11] = experiment: Therapeutic ratio of GI50 for Growth inhibition of MDCK2 cells over expressing human ABCG2 to IC50 for inhibition of human ABCG2 expressed in MDCK2 cells co-expressing GFP preincubated for 15 mins followed by pheophorbideA addition and measured after 2 hrs by flow cytometric analysis; format: toxicity, cell-based; details: dog, MDCK2 cells overexpressing human ABCG2, probe pheophorbide A; read-out: TI

Compound | pIC50 [1] | Emax at 2 h (ABCG2 [2]) | pIC50 [3] | Emax at 2 h (ABCG2 [4]) | Activity (MDCK-II [5]) | Activity (MDCK-II [6]) | pIC50 [7] | GI50 at 72 h [8] | GI50 at 72 h [9] | selectivity ratio (ABCG2 [10]) | selectivity ratio at 2 h (ABCG2 [11])
Cc1cc(Nc2cccc(F)c2)nc(-c2ccccc2)n1 | 5.95 | 100% | 6.11 | 100% | Non-Toxic | Non-Toxic | – | – | – | – | –
Cc1cc(Nc2ccc(C#N)c(C#N)c2)nc(-c2ccccc2)n1 | 6.73 | 117% | 6.26 | 100% | Non-Toxic | Non-Toxic | – | – | – | – | –
Cc1cc(Nc2ccc(CC#N)cc2)nc(-c2ccccc2)n1 | 5.60 | 100% | 5.44 | 100% | Non-Toxic | Non-Toxic | 4.80 | – | – | – | –
Cc1cc(Nc2ccc(F)c(C#N)c2)nc(-c2ccccc2)n1 | 6.51 | 100% | 7.06 | 59% | Non-Toxic | Non-Toxic | – | 96.7 µM | 102 µM | 315 | 1120
Cc1cc(Nc2cccc(CO)c2)nc(-c2ccccc2)n1 | 5.37 | 100% | 5.60 | 100% | Non-Toxic | Non-Toxic | – | – | – | – | –
COc1cccc(Nc2cc(C)nc(-c3ccccc3)n2)c1 | 6.57 | 96% | 6.30 | 100% | Non-Toxic | Non-Toxic | 4.87 | – | – | – | –
Cc1cc(Nc2ccc([N+](=O)[O-])c(Cl)c2)nc(-c2ccccc2)n1 | 7.23 | 76% | 6.64 | 86% | Non-Toxic | Non-Toxic | – | – | – | – | –
Cc1cc(Nc2ccc3c(c2)C(=O)NC3=O)nc(-c2ccccc2)n1 | 6.60 | 105% | 6.38 | 101% | Non-Toxic | Non-Toxic | 4.75 | – | – | – | –
Cc1cc(Nc2ccc(C#N)c(Br)c2)nc(-c2ccccc2)n1 | 6.92 | 90% | 7.23 | 40% | Non-Toxic | Non-Toxic | – | 145 µM | 188 µM | 1220 | 2440
Cc1cc(Nc2ccc(C#N)c(C(F)(F)F)c2)nc(-c2ccccc2)n1 | 7.16 | 114% | 6.41 | 92% | Toxic | Toxic | – | 9.57 µM | 9.89 µM | 139 | 25
Cc1cc(Nc2cccc([N+](=O)[O-])c2)nc(-c2ccccc2)n1 | 6.89 | 80% | 6.84 | 68% | Non-Toxic | Non-Toxic | – | – | – | – | –
COc1ccc(Nc2cc(C)nc(-c3ccccc3)n2)cc1F | 6.06 | 100% | 5.88 | 100% | Non-Toxic | Non-Toxic | 5.05 | – | – | – | –
Cc1cc(Nc2ccc3c(c2)OCCO3)nc(-c2ccccc2)n1 | 6.09 | 100% | 5.79 | 100% | Non-Toxic | Non-Toxic | 4.88 | – | – | – | –
Cc1cc(Nc2ccc([N+](=O)[O-])cc2)nc(-c2ccccc2)n1 | 7.28 | 79% | 6.81 | 67% | Non-Toxic | Non-Toxic | 4.95 | 17 µM | 16.7 µM | 327 | 111
Cc1cc(Nc2ccc(F)c([N+](=O)[O-])c2)nc(-c2ccccc2)n1 | 6.00 | 100% | 6.11 | 100% | Non-Toxic | Non-Toxic | – | – | – | – | –
C[S+](C)[O-] [DIMETHYL SULFOXIDE] | – | – | – | – | – | – | – | 137 µM | 123 µM | – | –
Cc1cc(Nc2cccc(O)c2)nc(-c2ccccc2)n1 | 6.60 | 74% | 6.29 | 59% | Non-Toxic | Non-Toxic | – | – | – | – | –
